From PubChem BioAssay
Most compounds without a hit are left out; they make up all but 2.4% or so of the library.
Myeloid diff 2 – induction of myeloid progenitor differentiation, primary screen, cell-based, flow cytometry, MLPCN library. ER-HoxA9 myeloid progenitors, lysozyme-GFP differentiation. calls only at 10 µM. 360,000 tested, 1% active;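 active = normalized GFP-positive differentiation at or above the plate's own cutoff, the solvent-only control mean plus 3 SD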;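 also: cells exposed to compound for four days before flow analysis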
CendR NRP1 mod – modulators of CendR peptide binding to NRP-1, primary screen, biochemical, fluorescence polarization, uHTS; Neuropilin-1 (Homo sapiens), O14786; FAM-RPARPAR peptide binding to NRP-1; inhibition, % at 25 µM; 360,000 tested, 0.85% active; AID 602438, 2012;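 active = inhibition or corrected inhibition above about 18%, plus a signal ratio from 0.5 to 1.5, limit read from the data, passing the limit was not always enough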
Target sequence (O14786 whole entry, looked up): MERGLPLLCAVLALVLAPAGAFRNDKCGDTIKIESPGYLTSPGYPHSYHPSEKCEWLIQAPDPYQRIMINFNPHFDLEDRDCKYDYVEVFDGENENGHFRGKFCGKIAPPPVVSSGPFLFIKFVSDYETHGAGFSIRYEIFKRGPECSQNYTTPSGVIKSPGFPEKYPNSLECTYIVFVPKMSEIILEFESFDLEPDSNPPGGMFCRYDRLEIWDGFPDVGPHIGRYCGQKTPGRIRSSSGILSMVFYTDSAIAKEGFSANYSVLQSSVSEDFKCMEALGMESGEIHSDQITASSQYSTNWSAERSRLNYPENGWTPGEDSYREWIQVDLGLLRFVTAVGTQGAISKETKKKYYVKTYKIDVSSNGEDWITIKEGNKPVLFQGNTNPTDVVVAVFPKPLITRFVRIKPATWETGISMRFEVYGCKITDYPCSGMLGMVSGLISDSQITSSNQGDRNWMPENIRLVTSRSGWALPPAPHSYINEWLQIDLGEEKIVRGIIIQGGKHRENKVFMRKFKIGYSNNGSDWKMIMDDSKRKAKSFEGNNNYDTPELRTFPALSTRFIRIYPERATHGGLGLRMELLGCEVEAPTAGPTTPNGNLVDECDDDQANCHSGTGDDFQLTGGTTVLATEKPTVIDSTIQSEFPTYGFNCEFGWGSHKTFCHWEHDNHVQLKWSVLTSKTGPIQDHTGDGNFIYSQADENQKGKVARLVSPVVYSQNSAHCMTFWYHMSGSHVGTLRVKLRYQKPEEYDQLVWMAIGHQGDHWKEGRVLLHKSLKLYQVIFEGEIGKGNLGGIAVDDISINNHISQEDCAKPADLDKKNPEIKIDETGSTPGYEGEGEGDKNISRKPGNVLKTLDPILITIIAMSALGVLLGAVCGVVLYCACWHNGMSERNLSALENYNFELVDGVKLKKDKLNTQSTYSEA
MT1-MMP act inh – blockers of MT1-MMP proenzyme processing, primary screen, HT1080 RFP-PRO-GFP cells, GFP/RFP fluorescence. Matrix metalloproteinase-14 (Homo sapiens), P50281. GFP/RFP ratio fluorescence, overnight; percent of plate control window, DMSO zero. GFP/RFP ratio change, % at 20 µM. 360,000 tested, 0.061% active. AID 651647, 2012;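 active = GFP/RFP ratio change of at least 30% with cell ATP level not reduced by more than half and red fluorescence within 50% of control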
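Assay system: HT1080 cells carrying an RFP-PRO-GFP reporter | Dosing: Single dose of 20 µM compound, 1% DMSO final | Incubation: Cells overnight before dosing, compound overnight, 37 °C, 5% CO2 | Evaluation: GFP/RFP fluorescence ratio | Control set: DMSO and RFP-L50D-GFP cell wells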
SENP1 FRET inh – human SENP1 catalytic domain inhibitors, primary screen, biochemical, FRET, uHTS. recombinant SENP1 catalytic domain, CyPet-SUMO1-YPet FRET cleavage. inhibition, % at 10 µM. 360,000 tested, 0.21% active;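 active = inhibition at least 30% at 10 µM, raw YFP signal under a set limit, fluorescence ratio 0.5 to 1.5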;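 also: 0% = enzyme with DMSO and 100% = no enzyme wells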
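Test system: recombinant human SENP1 catalytic domain, His6-tagged / Medium: pH 8 Tris buffer with EDTA, NaCl, BME, BSA, NP40, catalase / Also added: SUMO1 FRET substrate flanked by Cypet and Ypet, 25 nM / Times: 50 min reaction at room temperature / Signal: FRET, CFP and YFP emission / Control set: no-enzyme low control and enzyme-plus-DMSO high control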
DAGLB inh – DAGLB lipase inhibitors, primary screen, biochemical, fluorescence, HTS; Diacylglycerol lipase-beta (Homo sapiens), Q8NCG7; inhibition, % at 5.17 µM; AID 504411, 2011; HEK293T DAGLB membrane lysate, EnzChek fluorogenic substrate; 340,000 tested, 0.059% active; in the data active = inhibition above about 34%;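 also: 0% = enzyme with vehicle and 100% = wells lacking enzyme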
beta cell repl – inducers of MIN6 beta-cell proliferation, primary screen, ATP luminescence, uHTS. proliferation, % at 10 µM. AID 2380, 2010. 330,000 tested, 0.29% active. MIN6 cells proliferation, ATPlite luminescence, 48 h; cells starved in 0.2% serum; 100% = growth in 10% serum;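 active = compounds whose signal lies at least 3.5 SD above the mean of all wells on their plate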;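 also: 0% = DMSO-treated cells in low-serum medium and 100% = 10% serum control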
An asterisk follows results filed as active; i = inactive; ? = inconclusive; / = not tested or not shown; + = active, no number.

SMILES	Myeloid diff 2	CendR NRP1 mod	MT1-MMP act inh	SENP1 FRET inh	DAGLB inh	beta cell repl
CCCCOc1ccc(C(CC(=O)NC)C(=O)O)cc1 (stereo unspecified)	i	-2.7	3.6	3.0	0.7	-1.8
COc1cc(OC)cc(C(=O)NCC(=O)NCc2ccccn2)c1	i	6.7	-2.7	0.8	-1.0	-4.1
COc1ccc(CCNC(=O)COc2cccc(-n3cnnn3)c2)cc1	i	17.7*	-2.3	1.9	0.8	-0.3
COc1ccc(C(=O)C(OC(=O)c2ccc(C)c(NC(C)=O)c2)c2ccccc2)cc1 (stereo unspecified)	+	13.5	-1.0	2.8	-1.1	-0.3
COc1cccc(NC(=O)c2sc3ncn(CC(=O)N4CCN(c5ccccn5)CC4)c(=O)c3c2C)c1	i	13.4	5.6	0.9	-2.3	-2.1
COCc1nnc(NC(=O)c2cc3ccccc3o2)s1	i	-2.0	3.1	-8.7	-0.5	0.0
CC(=O)Oc1c(Cl)cc(Cl)cc1/C=C/c1ccc2ccccc2n1	i	4.5	-264.8	-24.7	-4.2	-6.4
FC(F)(F)c1cnc2c(-c3ccccc3)n[nH]c2c1	i	9.4	0.3	0.3	/	1.9
CCc1ccc2nc(Nc3nc(COC)cc(=O)[nH]3)nc(C)c2c1	/	16.4	10.8	1.5	-2.3	-2.6
CCCCn1c(=O)c2ccccc2c2ccccc2c1=O	i	-0.1	-17.9	1.7	-5.0	-1.8
CS(=O)(=O)N1N=C(c2ccccc2)CC1c1ccc2c(c1)OCO2 (stereo unspecified)	+	124.1	-53.7	-69.5	0.0	/
CCOc1cc(C(=O)Nc2cc(C(=O)OC)ccc2C)ccc1OCC(=O)N1CCOCC1	i	-8.8	-2.3	-1.4	3.4	-0.6
O=C(CCNC(=O)c1ccc(Br)cc1)Nc1ccccc1N1CCCC1	i	-8.6	2.2	-0.6	2.1	3.9
CCOC(=O)C(C)Sc1nc2ccccc2c(=O)n1CC (stereo unspecified)	i	41.5*	0.0	0.4	-2.1	0.0
CCc1ccc(-c2cc(C(F)(F)F)n3nc(C(=O)Nc4c(C)nn(Cc5ccccc5C)c4C)cc3n2)s1	+	8.5	3.1	-27.8	0.2	-4.6
O=[N+]([O-])c1ccc(N/N=C/c2c[nH]c3ccccc23)c(S(=O)(=O)Nc2ccc(Cl)cc2)c1	+	-170.0	-82.4	-17.2	-2.7	-5.4
COc1ccc(-c2cc(C(F)(F)F)nc(SCC(=O)Nc3cc(C)on3)n2)cc1OC	i	39.0*	3.8	1.2	3.1	-2.4
NC(=O)C1CCN(c2nc(-c3ccccc3F)cs2)CC1	i	25.1*	5.3	4.6	0.0	-0.8
O=C(O)C1=C[C@H](c2ccc(F)cc2)C[C@H](OCc2ccc(CO)cc2)O1	i	1.7	2.8	-3.9	-2.2	-1.5
CCOc1ccc(/C=C/C(=O)N(CC)CC(=O)Nc2c(F)cccc2F)cc1OC	i	21.9*	0.3	-1.7	-1.4	/
CC(C)(C)c1ccc(C(=O)N2CCC2(C)C(=O)NCc2cccc3ccccc23)cc1 (stereo unspecified)	i	-4.3	-3.1	-0.6	/	/
O=C1CCCC2=C1C(c1ccco1)Nc1ccc3ccccc3c12 (stereo unspecified)	+	-16.2	-2.2	-13.1	2.3	0.4
Nc1nc(-c2ccc(Cl)cc2)cc(C(F)(F)F)n1	i	-1.8	11.4	-0.5	-9.6	3.4
CCOC(=O)c1c(C)[n+]([O-])c2ccc3c(non3O)c12	i	2.6	-0.8	3.3	0.3	-1.3
COCCCNc1nc2c(-c3ccc(Cl)cc3)nnn2c2ccccc12	i	-6.3	1.4	-38.5	-0.8	1.9
SMILES	Myeloid diff 2	CendR NRP1 mod	MT1-MMP act inh	SENP1 FRET inh	DAGLB inh	beta cell repl
Cn1nnc2c(C(N)=O)ncn2c1=O	+	3.2	7.7	1.0	/	-2.0
CCOc1ccc2c(c1)/C(=C(\C(Cl)=C(Cl)Cl)[N+](=O)[O-])N2	+	-13.8	-12.8	-26.4	-1.6	-1.6
CN(C)c1ccc(C(=N)Cc2ccc3ccccc3n2)cc1	+	-98.7	-19.8	-30.3	-4.0	/
CC(=O)NCCc1ccc(C(=O)COC(=O)c2cc(C)oc2C)cc1	i	-10.2	-2.6	-0.8	-1.0	2.2
O=C1c2ccccc2C(=O)c2[nH]c(=O)[nH]c21	?	28.0*	-7.5	-1.0	-0.2	-5.1
Nn1c(SCC(=O)NCCC2=CCCCC2)nnc1C(F)(F)F	i	27.6*	-0.5	-0.2	0.3	-0.9
O=C(O)c1ccc(/C=C2/SC(=S)N(Cc3ccccc3)C2=O)cc1	+	-7.9	2.4	1.7	-1.6	/
O=C(OCCOc1ccccc1F)c1cccc(S(=O)(=O)N2CCOCC2)c1	+	7.8	2.7	1.2	-7.0	1.8
O=[N+]([O-])c1cc(-c2nc3nc4ccccc4nc3n2CCc2ccccc2)cc([N+](=O)[O-])c1	i	28.5*	4.9	-46.0	0.0	0.0
O=C1c2ccccc2C(=O)c2[nH]cnc21	i	18.2*	5.6	-4.9	-1.3	/
CC(C)(C)OC(=O)N(CCc1ccccc1)Cc1ccccc1OCc1cccc(NC(=O)C2CCCC2)c1	i	-7.1	-9.9	-1.5	-16.1	/
CC(=O)NC(c1cc(F)c2cccnc2c1O)C1CC1 (stereo unspecified)	i	26.5*	3.9	-0.4	1.3	-1.4
CC(C)CC(=O)Nc1cc2c3c(c1)CCN3C(=O)CC2	+	3.6	1.1	1.4	-0.8	-0.5
CCN(CC)CCNC(=O)c1ccc2c(c1NCCO)C(=O)c1ccccc1C2=O	/	-1.5	10.3	4.5	/	-4.0
O=C1c2cccc3cccc(c23)C(=O)C1(O)O	i	53.9*	4.8	1.9	4.8	-0.5
